Jurkat NFkB inh: inhibitors of induced NF-kB luciferase reporter, primary screen, TCR NF-kB activation inhibitor project, cell-based, luminescence, uHTS; Jurkat, PMA/ionomycin-induced NF-kB luciferase reporter; AID 435003, 2010; inhibition, % at 4 µM; 330,000 compounds, 0.53% hits; in the data active means inhibition above about 50%
NR2E3 ag-1: NR2E3 agonists in two-hybrid cells, primary screen, cell-based, luminescence, CHO-S, Gal4-NCOR/VP16-NR2E3; luciferase; inhibition of corepressor binding, % at 3.98 µM; 360,000 compounds, 0.35% hits;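 active means inhibition above the mean of all tested compounds plus 3 SD, cut at about 70% in these data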;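 further: 0% = DMSO with NR2E3 transfected cells and 100% = cells lacking NR2E3 construct; higher means lower luciferase signal from less NR2E3 corepressor binding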
NR2E3 ag-2: inhibitors of NR2E3-RetCOR corepressor binding, primary screen, NR2E3 agonist project, biochemical, TR-FRET, GST-NR2E3, biotin-RetCOR | Photoreceptor-specific nuclear receptor (Homo sapiens), Q9Y5X4 | 1536-well | inhibition of corepressor binding, % at 4.78 µM | 320,000 compounds, 0.12% hits | AID 2300, 2010;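 active means percent inhibition above the cutoff of mean plus 3 SD of all tested compounds, set per screening campaign, cut at about 20% in these data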;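 further: 0% = DMSO wells and 100% = biotin wells as full block of FRET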
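Material: NR2E3–RetCOR corepressor complex / Amount: 1.35 nM GST-NR2E3 / Medium: Tris pH 7.5 / Compound: single nominal compound dose of 4.8 µM / Incubation: 5 h at 4 °C / Technique: TR-FRET, Eu(K)-anti-GST donor, streptavidin-D2 acceptor, ex 340, em 617/671 nm / Read-out basis: percent loss of FRET ratio relative to control wells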
GalR3 antagonist: GalR3 antagonists in HEK293 cells, primary screen, cell-based, fluorescence readout | Galanin receptor type 3 (Homo sapiens), O60755 | HEK293 GalR3-CNG cAMP membrane potential fluorescence; galR3 body fused to GalR1 C-terminus | inhibition, % at 3 µM | 360,000 compounds, 0.44% hits | AID 651719, 2012;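 active means inhibition above the screen-wide average plus 3 SD, cut at about 13% in these data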;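 further: forskolin and galanin both at EC90 stimulate the cells; cAMP rise reported by CNG channel membrane potential dye signal; 0% = forskolin plus galanin with DMSO and 100% = forskolin alone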
Target sequence (O60755 1-299 limits assumed): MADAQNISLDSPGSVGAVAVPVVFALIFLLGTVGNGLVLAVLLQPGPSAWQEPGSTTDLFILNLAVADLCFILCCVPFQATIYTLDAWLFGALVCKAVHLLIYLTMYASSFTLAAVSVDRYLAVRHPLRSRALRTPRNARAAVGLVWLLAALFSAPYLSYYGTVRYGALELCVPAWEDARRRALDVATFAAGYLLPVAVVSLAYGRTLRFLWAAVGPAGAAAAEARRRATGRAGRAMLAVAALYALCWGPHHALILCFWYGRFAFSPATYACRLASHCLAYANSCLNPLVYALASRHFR
Gli-Sufu antag: Gli-Sufu pathway antagonists, primary screen, luciferase luminescence, Sufu-KO-LIGHT cells, uHTS | Sufu-KO-LIGHT fibroblasts, Gli luciferase reporter luminescence | inhibition, % at 5 µM | 340,000 compounds, 0.74% hits | AID 588413, 2011;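 active means inhibition above about 55%, limit read from the data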;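 further: 0% = DMSO-treated cells and 100% = wells with medium but no cells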
697 NFkB inh: inhibitors of PMA/ionomycin-induced NF-kB reporter, 697 cells, primary screen, B-cell NF-kB inhibitor project, cell-based, luminescence, uHTS; 697 B-cell NF-kB luciferase reporter, 16 h; inhibition, % at 4 µM; 330,000 compounds, 0.33% hits; in the data active means inhibition above about 35%
Gli-Sufu confirm: Gli-SUFU pathway antagonists, confirmation, single concentration, luciferase luminescence, Sufu-KO-LIGHT cells. shares compounds with Gli-Sufu antag. Gli luciferase reporter. inhibition, % at 5 µM. 2,500 compounds, 40% hits;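 active means mean inhibition at 5 µM reaching about 45%, limit read from the data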;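 further: plate controls were DMSO-treated cells for no effect and wells lacking cells for full effect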
SufuKO cytotox: cytotoxicity in Sufu-KO-LIGHT cells, confirmation, cytotoxicity control for Gli-SUFU antagonist project, cell-based, ATP luminescence, single concentration. cytotoxicity, % at 5 µM. AID 651994, 2013. 2,500 compounds, 32% hits. shares compounds with Gli-Sufu antag;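 active means mean cytotoxicity at 5 µM above about 25%, limit read from the data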;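 further: cells exposed to compound overnight for roughly 16 to 18 hours; plate controls were DMSO wells with cells for no effect and medium without cells for full effect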
Wnt3a counter: Wnt3a reporter signal inhibition, confirmation, counter-screen for Gli-SUFU antagonist project, Wnt-LIGHT cells, luminescence, single concentration; inhibition, % at 6.25 µM; 2,500 compounds, 20% hits; shares compounds with Gli-Sufu antag; Wnt3a-driven luciferase reporter; AID 651995, 2013;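 active means mean inhibition above about 25%, limit read from the data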
NR2E3 ag conf: NR2E3 agonist confirmation in cells, cell-based, luminescence, CHO-S two-hybrid; inhibition, % at 3.98 µM; CHO-S mammalian two-hybrid NR2E3-NCOR, luciferase luminescence; 2,300 compounds, 51% hits; shares compounds with NR2E3 ag-1;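 active means average inhibition above a cutoff equal to the mean inhibition of all tested compounds plus one SD, cut at about 70% in these data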;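 further: 0% = DMSO in NR2E3 cells and 100% = DMSO in cells lacking NR2E3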
VP16 counter: GAL4-VP16 reporter modulators, confirmation, counter-screen for NR2E3 agonist project, cell-based, luminescence, CHO-S, high throughput | shares compounds with NR2E3 ag-1 | CHO-S GAL4-VP16 luciferase reporter | inhibition, % at 3.98 µM | 2,300 compounds, 29% hits | AID 624379, 2012;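 active means mean inhibition above a cutoff equal to the average over all tested compounds plus one standard deviation, cut at about 70% in these data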;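 further: luciferase from a UAS reporter driven by GAL4-VP16 transactivation; 0% = DMSO with VP16-transfected cells and 100% = DMSO with cells lacking VP16; higher means less reporter light so more repression of VP16 activity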
An asterisk follows results filed as active; / = no result given. A selection: hits, their analogues and other compounds. The true share with any hit is near 1.8%.

SMILES | Jurkat NFkB inh | NR2E3 ag-1 | NR2E3 ag-2 | GalR3 antagonist | Gli-Sufu antag | 697 NFkB inh | Gli-Sufu confirm | SufuKO cytotox | Wnt3a counter | NR2E3 ag conf | VP16 counter
c1ccc(-c2nnc(-c3ccccn3)nc2NC2CCCCC2)cc1 | 47.7 | 54.6 | -2.6 | -8.2 | 91.0* | -41.8 | / | / | / | 60.1 | 17.2
CC(C)C[C@H](NC(=O)c1ccccc1)C(=O)N1CCC[C@H]1C(=O)NCc1ccccc1 | / | / | / | -5.7 | / | / | / | / | / | / | /
CCNC(=O)Nc1cc(S(=O)(=O)Nc2ccc(OC)cc2)ccc1N1CCOCC1 | 23.7 | 84.7* | 0.3 | / | 61.1* | -15.0 | 61.0* | 46.1* | 24.2 | 83.8* | 76.1*
COC(=O)c1cc(S(=O)(=O)N2CCC(c3cc(OC)ccc3OC)C2)c[nH]1 (stereo not drawn) | 21.5 | 80.6* | 1.7 | 1.0 | 52.4 | -38.2 | 44.9 | 27.8* | 5.5 | 69.4 | 62.1
CCCN1CCN(C(=O)c2cc(COc3ccc4ncccc4c3)on2)CC1 | 39.1 | 61.3 | 1.9 | -9.6 | 13.3 | -17.4 | / | / | / | 44.1 | 67.8
Cc1ccc(C(=O)CCC(=O)N2CCN(c3ccccc3O)CC2)cc1 | -39.3 | 48.8 | 1.0 | -1.8 | -6.1 | -38.6 | / | / | / | 36.0 | 3.2
COc1cc(OC)c(OC)cc1CNC(=O)c1cccc(S(=O)(=O)N2CCc3ccccc3C2)c1 | 45.3 | 90.9* | / | 14.3* | 65.8* | 12.3 | 63.6* | 35.5* | 25.4* | 95.8* | 81.4*
O=C1C(=O)c2cccnc2-c2ncccc21 | / | 71.6* | / | -11.7 | / | / | / | / | / | 89.0* | 38.7
O=S(c1cc(Cl)cc(Cl)c1O)c1cc(Cl)cc(Cl)c1O | / | 83.8* | / | -5.7 | / | / | / | / | / | 99.2* | 78.3*
CCOC(=O)CNC(=O)c1sc(NC(=O)c2ccccc2)nc1C | 3.3 | 49.2 | -1.1 | -2.4 | -11.4 | 8.4 | / | / | / | 3.1 | -20.9
COC(=O)c1cc(S(=O)(=O)N2CCN(c3ccc([N+](=O)[O-])cc3)CC2)c[nH]1 | 16.2 | -29.1 | 4.1 | -0.9 | 51.0 | -7.5 | 21.0 | -1.1 | -68.1 | / | /
Cc1cc(C(=O)COc2ccccc2C(N)=O)c(C)n1CC1CCCO1 (stereo not drawn) | 44.7 | 68.8 | 0.9 | 12.0 | 57.6* | 24.6 | 55.8* | 37.3* | 21.0 | 90.1* | 69.4
Cc1cc(C)n2nc(SCC(=O)c3cc(C)n(-c4cc(C)on4)c3C)nc2n1 | -4.1 | 91.7* | 2.1 | -1.6 | 54.9 | -33.9 | 52.0* | 29.7* | 33.5* | 93.9* | 81.4*

Screening results from PubChem.
